Measured values published in ChEMBL document CHEMBL4513216, “Probing the Open Global Health Chemical Diversity Library for Multistage-Active Starting Points for Next-Generation Antimalarials” (ACS Infect Dis, 2020).

Test: Toxicity liver stage against HepG2, at 10uM
Type: cell-based
Design: test concentration 10 uM, cell line HepG2-A16-CD81EGFP
Details: human, HepG2-A16-CD81EGFP cells; read-out: INHIBITION
Method in brief: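 Uninfected HepG2-A16-CD81EGFP cells, 3 × 10^3 per well, 1536-well, plated on prespotted compound at 10 μM final, parasite-free screening media added to match infected plates; puromycin 10 μM positive, DMSO 0.5% negative; run in parallel with 48 h PbLuc assay at 37 °C, 5% CO2; viability by CellTiter-Glo luminescence, normalized to controls.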

Q: For `Cc1cc(C)c(S(N)(=O)=O)cc1C(=O)NCCN1CCCCC1`, which cytotoxicity at 10 µM is on record?
A: -5.52%

Q: With `COc1cccc(N2CCN(C(=O)C(O)CC(C)C)CC2=O)c1` (stereo unspecified) as the molecule, how does the cytotoxicity at 10 µM read?
A: -14.7%

Q: Which cytotoxicity at 10 µM does the source give for `COCC(=O)N1CCCC(C)(c2nncn2C)C1` (stereo unspecified) here?
A: 4.08%

Q: For `CCc1nnc(CN(C)Cc2cccc(C(=O)Nc3ccnn3C)c2)o1`, which cytotoxicity at 10 µM is on record?
A: -3.7%

Q: Which cytotoxicity at 10 µM does the source give for `Cc1nc(CCNCc2c(C)nn(C)c2N2CCOCC2)cs1` here?
A: -11.5%

Q: For `CCC(=O)N(C)Cc1cccc(OC(C)C)c1`, which cytotoxicity at 10 µM is on record?
A: 12.8%

Q: Which cytotoxicity at 10 µM does the source give for `CC(C)(C)C(=O)N1CCC(c2noc(C3CCC(=O)N3)n2)CC1` (stereo unspecified) here?
A: -3.06%

Q: For `Cc1nnc(CN2CCOC(c3ccc(Cl)cc3)C2)o1` (stereo unspecified), which cytotoxicity at 10 µM is on record?
A: 5.33%

Q: Which cytotoxicity at 10 µM does the source give for `O=C(NC1CCS(=O)(=O)C1)c1sccc1-c1ccc(F)cc1` (stereo unspecified) here?
A: 8.14%

Q: Which cytotoxicity at 10 µM does the source give for `CCCS(=O)(=O)N1CCC2(CN(c3ccsc3)C(=O)CN2C)C1` (stereo unspecified) here?
A: -21.1%

Q: With `C[C@@H]1CN(Cc2nc(C(N)=O)no2)CC[C@@]1(O)C1CC1` as the molecule, how does the cytotoxicity at 10 µM read?
A: -50.3%

Q: With `CCN1C(=O)CCC12CCN(C(=O)c1ccco1)CC2` as the molecule, how does the cytotoxicity at 10 µM read?
A: -3.66%

Q: For `O=C(NCc1nc[nH]n1)c1cc(COc2cccc(F)c2)[nH]n1`, which cytotoxicity at 10 µM is on record?
A: -4.99%

Q: With `Cc1cc(C)c(CNC(=O)NCc2ccc(F)cc2)c(=O)[nH]1` as the molecule, how does the cytotoxicity at 10 µM read?
A: -6.34%

Q: For `CN(C)c1ccnc(-c2ccnc3c2ccn3C)n1`, which cytotoxicity at 10 µM is on record?
A: 20.2%

Q: With `O=C1NC2(Cc3ccccc31)CN(CC1CCOCC1)C2` as the molecule, how does the cytotoxicity at 10 µM read?
A: 14%

Q: With `CC1CN(C(=O)c2ccc(C(N)=O)cc2)c2ccc(F)cc2O1` (stereo unspecified) as the molecule, how does the cytotoxicity at 10 µM read?
A: 8.07%

Q: For `Cc1cnc(N2CCC3(CC2)CN(Cc2cccs2)CCO3)nc1`, which cytotoxicity at 10 µM is on record?
A: 16.2%

Q: With `CN(CC(=O)N1CCN(c2ccccc2F)CC1)c1cnccn1` as the molecule, how does the cytotoxicity at 10 µM read?
A: -0.341%

Q: For `CCN(Cc1ccc2c(c1)OCO2)C(=O)CCc1c(C)nc(C)[nH]c1=O`, which cytotoxicity at 10 µM is on record?
A: -4.61%

Q: For `Cc1cc(C(=O)N(C)Cc2ccccc2OCC(C)C)cc(=O)[nH]1`, which cytotoxicity at 10 µM is on record?
A: 8.45%

Q: Which cytotoxicity at 10 µM does the source give for `Cc1cccc(CN2C[C@@H]3COC[C@]3(CNC(=O)C3CCC3)C2)c1` here?
A: -112%

Q: With `CC(NC(=O)c1cnccn1)c1nnc2ccccn12` (stereo unspecified) as the molecule, how does the cytotoxicity at 10 µM read?
A: 5.1%

Q: For `O=C(Cc1ccccn1)N1C[C@H](OCc2cccnc2)[C@H]2COC[C@H]21`, which cytotoxicity at 10 µM is on record?
A: 12.3%

Q: Which cytotoxicity at 10 µM does the source give for `CN(C1CCCC1)C(C)(C)C(=O)NCCS(C)(=O)=O` here?
A: -49.7%

Q: With `CN1CCc2[nH]nc(C(=O)N3CCCC4(CC3)CNC(=O)O4)c2C1` (stereo unspecified) as the molecule, how does the cytotoxicity at 10 µM read?
A: -44.6%

Q: With `Fc1cccc(-c2nc(CN3CCCC3Cn3cccn3)co2)c1` (stereo unspecified) as the molecule, how does the cytotoxicity at 10 µM read?
A: -11%

Q: Which cytotoxicity at 10 µM does the source give for `COc1ccc(C)cc1CN1CCCC1c1noc(C2CC2)n1` (stereo unspecified) here?
A: 16.3%

Q: Which cytotoxicity at 10 µM does the source give for `COCCN1CCCn2cnc(CNC(=O)N(C)C)c2C1` here?
A: 4.47%

Q: For `O=C(Nc1ccccc1)C1=NOC2(CCCN(C(=O)C3CCCC3)C2)C1` (stereo unspecified), which cytotoxicity at 10 µM is on record?
A: 4.88%

Q: With `Cc1ccccc1CN(C)C(C(N)=O)c1ccccc1` (stereo unspecified) as the molecule, how does the cytotoxicity at 10 µM read?
A: 13.1%

Q: Which cytotoxicity at 10 µM does the source give for `CC(C)c1cc(NC(=O)CN2CCCC(Cn3cncn3)C2)on1` (stereo unspecified) here?
A: 14%

Q: Which cytotoxicity at 10 µM does the source give for `COC1CCN(c2ccc(NC(=O)Cn3cccn3)cc2)CC1` here?
A: 2.04%

Q: Which cytotoxicity at 10 µM does the source give for `CS(=O)(=O)c1ccc(CNC(=O)N2CCC(C(N)=O)CC2)cc1` here?
A: -3.78%

Q: Which cytotoxicity at 10 µM does the source give for `Cc1cccc(CN2CCc3onc(CN(C)C)c3C2)n1` here?
A: -4.62%

Q: Which cytotoxicity at 10 µM does the source give for `Cc1ccccc1C(=O)NCCC(=O)NS(=O)(=O)c1cccnc1` here?
A: -11.6%

Q: With `CNc1nc2c(c(C(=O)N3CCCC3)n1)CN(Cc1cc(C)no1)CC2` as the molecule, how does the cytotoxicity at 10 µM read?
A: -103%

Q: For `Cc1cc(C)n(CC(=O)N2CCC(NS(=O)(=O)c3ccccc3)CC2)n1`, which cytotoxicity at 10 µM is on record?
A: 4.59%

Q: With `Cc1noc(CCCNS(=O)(=O)N2CCCC2c2ccco2)n1` (stereo unspecified) as the molecule, how does the cytotoxicity at 10 µM read?
A: -7.88%

Q: For `COC(=O)CC(c1ccccc1)c1oc(C)cc(=O)c1O` (stereo unspecified), which cytotoxicity at 10 µM is on record?
A: 26.7%

Q: For `Cc1nccc(CNC(=O)NCCOc2ccc(F)c(F)c2)n1`, which cytotoxicity at 10 µM is on record?
A: -17%

Q: Which cytotoxicity at 10 µM does the source give for `CN(C)C(CNC(=O)c1cc2c([nH]c1=O)CCCC2=O)c1ccsc1` (stereo unspecified) here?
A: -1.96%

Q: Which cytotoxicity at 10 µM does the source give for `O=C(NCc1cc2n(n1)CCCNC2)C1(c2ccc(Cl)cc2)CCC1` here?
A: -9.72%

Q: Which cytotoxicity at 10 µM does the source give for `CC(C)c1nc(CN(C)C(=O)CNS(=O)(=O)c2cccs2)cs1` here?
A: -6.46%

Q: For `CC(=O)N1CC(=O)N(c2ccccc2)CC12CCN(Cc1nccs1)C2` (stereo unspecified), which cytotoxicity at 10 µM is on record?
A: -2.23%

Q: For `O=C1CC(C(=O)O)C2(CCN(C(=O)Nc3ccccc3Cl)CC2)N1` (stereo unspecified), which cytotoxicity at 10 µM is on record?
A: 2.14%

Q: Which cytotoxicity at 10 µM does the source give for `CN(Cc1nnc(-c2ccco2)o1)C1CCCN(c2cccnn2)C1` (stereo unspecified) here?
A: -7.39%

Q: For `Cc1cc(C)c(CNC(=O)NCc2cc(F)cc(F)c2)c(=O)[nH]1`, which cytotoxicity at 10 µM is on record?
A: -4.98%

Q: With `Cn1c2ncccc2c(=O)n1CC(=O)NCCC1=CCCCC1` as the molecule, how does the cytotoxicity at 10 µM read?
A: 19%

Q: Which cytotoxicity at 10 µM does the source give for `COc1cccc2c1OCC(C(=O)N(C)CCCc1cnn(C)c1)C2` (stereo unspecified) here?
A: -2.98%

Q: With `Cc1ccc(CN2CCN(C(=O)CCc3nc(Cl)n[nH]3)CC2=O)cc1` as the molecule, how does the cytotoxicity at 10 µM read?
A: -0.903%

Q: With `CNC(=O)[C@@H](c1ccccc1OC)N1CCC[C@H]1C(=O)N1CCC1` as the molecule, how does the cytotoxicity at 10 µM read?
A: 1.44%

Q: With `Cn1cnnc1C1CCN(C(=O)CCOc2ccc(Cl)cc2)CC1` as the molecule, how does the cytotoxicity at 10 µM read?
A: -8.94%

Q: For `COc1c(Cl)cc(C(=O)NCCNc2ncccn2)cc1Cl`, which cytotoxicity at 10 µM is on record?
A: -9.32%

Q: With `COc1ccc(CN2Cc3[nH]nc(C(=O)N(C)C)c3C2)cc1` as the molecule, how does the cytotoxicity at 10 µM read?
A: -2.48%

Q: Which cytotoxicity at 10 µM does the source give for `C1=CCN(c2nc(CC3CC3)nc3c2CCN(C2CCOCC2)CC3)C1` here?
A: 0.0776%

Q: Which cytotoxicity at 10 µM does the source give for `O=C(O)C1(Cc2ccccc2Cl)CCN(c2ncccn2)CC1` here?
A: 7.04%

Q: For `CNc1snc(C)c1C(=O)NC(C)CC(=O)c1cccs1` (stereo unspecified), which cytotoxicity at 10 µM is on record?
A: -0.227%

Q: For `CN(C)CCCC(=O)NC1CC(C)(C)Cc2nc(C(C)(C)C)ncc21` (stereo unspecified), which cytotoxicity at 10 µM is on record?
A: 15.2%

Q: For `COCCN1C[C@@H]2CC[C@H]1CN(CC(=O)Nc1ccn(C)n1)C2`, which cytotoxicity at 10 µM is on record?
A: -8.39%

Q: For `CCOc1ccc(NC(=O)NCCS(=O)(=O)CC)cc1C`, which cytotoxicity at 10 µM is on record?
A: -3%

Q: For `CNC(=O)c1cc(NC(=O)Nc2cnn(CC(C)C)c2)ccc1F`, which cytotoxicity at 10 µM is on record?
A: -3.79%

Q: For `CC(C)(C)C(=O)NCCC(=O)NC(C)(C)c1ccc2c(c1)OCO2`, which cytotoxicity at 10 µM is on record?
A: -1.26%

Q: Which cytotoxicity at 10 µM does the source give for `CCCc1nc(CN(CC)Cc2ccc(S(C)(=O)=O)cc2)no1` here?
A: -16.9%

Q: For `N#Cc1nc(COc2ccc3c(c2)OCO3)oc1NC1CCCCC1`, which cytotoxicity at 10 µM is on record?
A: -41.4%

Q: For `Cc1cc(C)n(C2CN(CCc3ccccn3)C2)n1`, which cytotoxicity at 10 µM is on record?
A: 3.65%

Q: With `Cn1cnc2c1CCN(CCCS(=O)(=O)c1ccccc1)C2` as the molecule, how does the cytotoxicity at 10 µM read?
A: -7.54%

Q: With `COCC1N(S(=O)(=O)c2cn(C)cn2)C2CCC1(O)CC2` (stereo unspecified) as the molecule, how does the cytotoxicity at 10 µM read?
A: -2.04%

Q: Which cytotoxicity at 10 µM does the source give for `Cc1ccc(F)cc1C(=O)N1CCN(S(C)(=O)=O)[C@@H](C)C1` here?
A: -2.53%

Q: For `CCc1noc(CS(=O)(=O)C/C=C/c2ccccc2)n1`, which cytotoxicity at 10 µM is on record?
A: -18.4%

Q: For `CCNc1nc2cn(-c3ccc(Cl)cc3)c(=O)c-2c[nH]1`, which cytotoxicity at 10 µM is on record?
A: 7.67%

Q: Which cytotoxicity at 10 µM does the source give for `CCC1=NN2C(=N)C(=Cc3cccn3-c3cccc(Cl)c3)C(=O)N=C2S1` here?
A: -5.7%

Q: For `CSCC1CCN(C(=O)c2ccccc2NCc2cccnc2)C1` (stereo unspecified), which cytotoxicity at 10 µM is on record?
A: -3.33%

Q: For `Cc1n[nH]c(C2CN(CC(=O)NCc3sccc3C)CCO2)n1` (stereo unspecified), which cytotoxicity at 10 µM is on record?
A: -4.75%

Q: With `CN(C)Cc1cnc(C2CCN(C(=O)c3ccccc3F)C2)[nH]1` (stereo unspecified) as the molecule, how does the cytotoxicity at 10 µM read?
A: 0.578%

Q: For `CN(Cc1cccnc1)C1CCCN(Cc2noc(C3CC3)n2)C1` (stereo unspecified), which cytotoxicity at 10 µM is on record?
A: -4.95%

Q: For `O=C(NCc1ccco1)[C@H]1C[C@H]2OCC[C@H]2N(C(=O)c2ccncc2)C1`, which cytotoxicity at 10 µM is on record?
A: -5.34%

Q: Which cytotoxicity at 10 µM does the source give for `O=C(CNC(=O)c1ccc(Cl)cc1)Nc1nccs1` here?
A: -7.55%

Q: With `CC(=O)N1CCN(Cc2nnc(C(C)(C)C)o2)CC1` as the molecule, how does the cytotoxicity at 10 µM read?
A: -0.549%

Q: With `CN(C)c1ccc(C(=O)N2CCCC2c2ccc(Cl)cc2)cc1` (stereo unspecified) as the molecule, how does the cytotoxicity at 10 µM read?
A: 1.21%

Q: For `CCc1ccc(CN(C)C(=O)C2CC(=O)N(c3cccc(O)c3)C2)nc1` (stereo unspecified), which cytotoxicity at 10 µM is on record?
A: -3.57%
